Reference: ChEMBL document CHEMBL3272230, “Hypoglycemic alpha-cycloalkylphenylmehtyl, furanalkyl, and thiophenealkyl lactamimides” (1976)

Legend:
Assay type in all cases: functional
Rattus norvegicus [1] = assay: Hypoglycemic activity in fasted glucose primed Sprague-Dawley rat assessed as plasma glucose level at 12.5 mg/kg administered via oral gavage measured after 2 hrs by glucose-oxidase method relative to control
Method in brief: (§1)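 Young male Sprague-Dawley rats, 105-115 g, fasted overnight. Glucose 1 g/kg given subcutaneously, then test compound immediately by gavage. Blood taken 2 h later and plasma glucose measured by glucose oxidase. Six treated rats per group against six glucose-primed controls given vehicle only by gavage. Result expressed as % reduction versus control; values over 20% significant at p ≤ 0.05.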

Rattus norvegicus [2] = assay: Hypoglycemic activity in fasted glucose primed Sprague-Dawley rat assessed as plasma glucose level at 100 mg/kg administered via oral gavage measured after 2 hrs by glucose-oxidase method relative to control; method in brief: as §1
Rattus norvegicus [3] = assay: Hypoglycemic activity in fasted glucose primed Sprague-Dawley rat assessed as plasma glucose level at 25 mg/kg administered via oral gavage measured after 2 hrs by glucose-oxidase method relative to control; method in brief: as §1
Rattus norvegicus [4] = assay: Hypoglycemic activity in fasted glucose primed Sprague-Dawley rat assessed as plasma glucose level at 50 mg/kg administered via oral gavage measured after 2 hrs by glucose-oxidase method relative to control; method in brief: as §1
Rattus norvegicus [5] = assay: Hypoglycemic activity in fasted glucose primed Sprague-Dawley rat assessed as plasma glucose level at 200 mg/kg administered via oral gavage measured after 2 hrs by glucose-oxidase method relative to control; method in brief: as §1
Rattus norvegicus [6] = assay: Hypoglycemic activity in fasted glucose primed Sprague-Dawley rat assessed as plasma glucose level at 6 mg/kg administered via oral gavage measured after 2 hrs by glucose-oxidase method relative to control

c1csc(C(/N=C2\CCCCCCN2)C2CC2)c1 (stereo unspecified)
inhibition in vivo at 12.5 mg/kg (Rattus norvegicus [1]): 17%
inhibition in vivo at 100 mg/kg (Rattus norvegicus [2]): 50%

c1ccc(C(/N=C2\CCCCCN2)C2CCCC2)cc1 (stereo unspecified)
inhibition in vivo at 12.5 mg/kg (Rattus norvegicus [1]): 12%
inhibition in vivo at 100 mg/kg (Rattus norvegicus [2]): 46%

COc1ccc(C(/N=C2\CCCCCN2)C2CC2)cc1 (stereo unspecified)
inhibition in vivo at 12.5 mg/kg (Rattus norvegicus [1]): 1%
inhibition in vivo at 100 mg/kg (Rattus norvegicus [2]): 40%

COc1ccc(C(/N=C2\CCC(C(C)(C)C)CCN2)C2CC2)cc1 (stereo unspecified)
inhibition in vivo at 100 mg/kg (Rattus norvegicus [2]): 17%

c1ccc(C(/N=C2\CCCCN2)C2CC2)cc1 (stereo unspecified)
inhibition in vivo at 25 mg/kg (Rattus norvegicus [3]): 23%
inhibition in vivo at 12.5 mg/kg (Rattus norvegicus [1]): 1%
inhibition in vivo at 100 mg/kg (Rattus norvegicus [2]): 36%
inhibition in vivo at 50 mg/kg (Rattus norvegicus [4]): 33%

c1ccc(C(/N=C2\CCCCCN2)C2CC2)cc1 (stereo unspecified)
inhibition in vivo at 25 mg/kg (Rattus norvegicus [3]): 18%
inhibition in vivo at 12.5 mg/kg (Rattus norvegicus [1]): 5%
inhibition in vivo at 100 mg/kg (Rattus norvegicus [2]): 51%
inhibition in vivo at 50 mg/kg (Rattus norvegicus [4]): 41%

c1ccc(C(/N=C2\CCCCCCN2)C2CC2)cc1 (stereo unspecified)
inhibition in vivo at 25 mg/kg (Rattus norvegicus [3]): 26%
inhibition in vivo at 12.5 mg/kg (Rattus norvegicus [1]): 0%
inhibition in vivo at 100 mg/kg (Rattus norvegicus [2]): 58%
inhibition in vivo at 50 mg/kg (Rattus norvegicus [4]): 46%

Cc1ccc(C(/N=C2\CCCCCN2)C2CC2)c(C)c1 (stereo unspecified)
inhibition in vivo at 25 mg/kg (Rattus norvegicus [3]): 29%
inhibition in vivo at 12.5 mg/kg (Rattus norvegicus [1]): 14%
inhibition in vivo at 100 mg/kg (Rattus norvegicus [2]): 56%
inhibition in vivo at 50 mg/kg (Rattus norvegicus [4]): 43%

Cc1ccc(C(/N=C2\CCCCCCCN2)C2CC2)c(C)c1 (stereo unspecified)
inhibition in vivo at 25 mg/kg (Rattus norvegicus [3]): 37%
inhibition in vivo at 12.5 mg/kg (Rattus norvegicus [1]): 17%
inhibition in vivo at 100 mg/kg (Rattus norvegicus [2]): 61%
inhibition in vivo at 50 mg/kg (Rattus norvegicus [4]): 47%

c1ccc2c(C(/N=C3\CCCCCN3)C3CC3)cccc2c1 (stereo unspecified)
inhibition in vivo at 100 mg/kg (Rattus norvegicus [2]): 21%

c1ccc(C(/N=C2\CCCCCN2)C2CCC2)cc1 (stereo unspecified)
inhibition in vivo at 12.5 mg/kg (Rattus norvegicus [1]): 14%
inhibition in vivo at 100 mg/kg (Rattus norvegicus [2]): 44%

c1ccc(C(/N=C2\CCCCCN2)C2CCCCC2)cc1 (stereo unspecified)
inhibition in vivo at 100 mg/kg (Rattus norvegicus [2]): 0%

c1ccc(C(/N=C2\CCCCCN2)C2CCCCCC2)cc1 (stereo unspecified)
inhibition in vivo at 100 mg/kg (Rattus norvegicus [2]): 6%

c1coc(C/N=C2\CCCCCN2)c1
inhibition in vivo at 200 mg/kg (Rattus norvegicus [5]): 0%
inhibition in vivo at 100 mg/kg (Rattus norvegicus [2]): 0%

CC(Cc1cccs1)/N=C1\CCCCCN1 (stereo unspecified)
inhibition in vivo at 12.5 mg/kg (Rattus norvegicus [1]): 0%
inhibition in vivo at 100 mg/kg (Rattus norvegicus [2]): 41%

CCC(Cc1cccs1)/N=C1\CCCN1 (stereo unspecified)
inhibition in vivo at 100 mg/kg (Rattus norvegicus [2]): 35%

CCC(Cc1cccs1)/N=C1\CCCCN1 (stereo unspecified)
inhibition in vivo at 12.5 mg/kg (Rattus norvegicus [1]): 9%
inhibition in vivo at 100 mg/kg (Rattus norvegicus [2]): 42%

CCC(Cc1cccs1)/N=C1\CCCCCN1 (stereo unspecified)
inhibition in vivo at 12.5 mg/kg (Rattus norvegicus [1]): 10%
inhibition in vivo at 100 mg/kg (Rattus norvegicus [2]): 54%

CCC(Cc1cccs1)/N=C1\CCCCCCN1 (stereo unspecified)
inhibition in vivo at 100 mg/kg (Rattus norvegicus [2]): 44%

CCC(Cc1cccs1)/N=C1\CCCCCCCN1 (stereo unspecified)
inhibition in vivo at 12.5 mg/kg (Rattus norvegicus [1]): 31%
inhibition in vivo at 100 mg/kg (Rattus norvegicus [2]): 68%

CCC(Cc1cccs1)/N=C1\CCC(C(C)(C)C)CCN1 (stereo unspecified)
inhibition in vivo at 100 mg/kg (Rattus norvegicus [2]): 32%

CC(/N=C1\CCCCCN1)C(C)c1cccs1 (stereo unspecified)
inhibition in vivo at 12.5 mg/kg (Rattus norvegicus [1]): 0%
inhibition in vivo at 100 mg/kg (Rattus norvegicus [2]): 46%

C=CCC(Cc1cccs1)/N=C1\CCCCCN1 (stereo unspecified)
inhibition in vivo at 12.5 mg/kg (Rattus norvegicus [1]): 14%
inhibition in vivo at 100 mg/kg (Rattus norvegicus [2]): 65%
inhibition in vivo at 50 mg/kg (Rattus norvegicus [4]): 49%

c1csc(C(/N=C2\CCCCN2)C2CC2)c1 (stereo unspecified)
inhibition in vivo at 100 mg/kg (Rattus norvegicus [2]): 28%

c1csc(C(/N=C2\CCCCCN2)C2CC2)c1 (stereo unspecified)
inhibition in vivo at 12.5 mg/kg (Rattus norvegicus [1]): 33%
inhibition in vivo at 100 mg/kg (Rattus norvegicus [2]): 44%

c1ccc(C(/N=C2\CCCCN2)c2ccco2)cc1 (stereo unspecified)
inhibition in vivo at 25 mg/kg (Rattus norvegicus [3]): 10%
inhibition in vivo at 12.5 mg/kg (Rattus norvegicus [1]): 13%
inhibition in vivo at 100 mg/kg (Rattus norvegicus [2]): 27%
inhibition in vivo at 50 mg/kg (Rattus norvegicus [4]): 28%

c1ccc(C(/N=C2\CCCCCN2)c2ccco2)cc1 (stereo unspecified)
inhibition in vivo at 25 mg/kg (Rattus norvegicus [3]): 34%
inhibition in vivo at 12.5 mg/kg (Rattus norvegicus [1]): 5%
inhibition in vivo at 100 mg/kg (Rattus norvegicus [2]): 52%
inhibition in vivo at 50 mg/kg (Rattus norvegicus [4]): 37%

c1ccc(C(/N=C2\CCCCCCN2)c2ccco2)cc1 (stereo unspecified)
inhibition in vivo at 25 mg/kg (Rattus norvegicus [3]): 29%
inhibition in vivo at 12.5 mg/kg (Rattus norvegicus [1]): 22%
inhibition in vivo at 100 mg/kg (Rattus norvegicus [2]): 61%
inhibition in vivo at 50 mg/kg (Rattus norvegicus [4]): 42%

c1ccc(C(/N=C2\CCCCN2)c2cccs2)cc1 (stereo unspecified)
inhibition in vivo at 25 mg/kg (Rattus norvegicus [3]): 31%
inhibition in vivo at 12.5 mg/kg (Rattus norvegicus [1]): 13%
inhibition in vivo at 100 mg/kg (Rattus norvegicus [2]): 32%

c1ccc(C(/N=C2\CCCCCN2)c2cccs2)cc1 (stereo unspecified)
inhibition in vivo at 25 mg/kg (Rattus norvegicus [3]): 36%
inhibition in vivo at 12.5 mg/kg (Rattus norvegicus [1]): 23%
inhibition in vivo at 100 mg/kg (Rattus norvegicus [2]): 50%
inhibition in vivo at 50 mg/kg (Rattus norvegicus [4]): 46%

c1ccc(C(/N=C2\CCCCCCN2)c2cccs2)cc1 (stereo unspecified)
inhibition in vivo at 25 mg/kg (Rattus norvegicus [3]): 37%
inhibition in vivo at 12.5 mg/kg (Rattus norvegicus [1]): 29%
inhibition in vivo at 100 mg/kg (Rattus norvegicus [2]): 41%
inhibition in vivo at 50 mg/kg (Rattus norvegicus [4]): 37%

c1ccc(C(/N=C2\CCCCCCCCCCCN2)c2cccs2)cc1 (stereo unspecified)
inhibition in vivo at 100 mg/kg (Rattus norvegicus [2]): 4%

C1CCN/C(=N/[C@@H]2CCC[C@@H]2C2CCCCC2)CC1
inhibition in vivo at 25 mg/kg (Rattus norvegicus [3]): 42%
inhibition in vivo at 12.5 mg/kg (Rattus norvegicus [1]): 33%
inhibition in vivo at 6 mg/kg (Rattus norvegicus [6]): 13%
inhibition in vivo at 100 mg/kg (Rattus norvegicus [2]): 53%
inhibition in vivo at 50 mg/kg (Rattus norvegicus [4]): 49%

c1ccc(C(/N=C2\CCCCN2)c2ccccc2)cc1
inhibition in vivo at 25 mg/kg (Rattus norvegicus [3]): 42%
inhibition in vivo at 12.5 mg/kg (Rattus norvegicus [1]): 41%
inhibition in vivo at 6 mg/kg (Rattus norvegicus [6]): 12%
inhibition in vivo at 100 mg/kg (Rattus norvegicus [2]): 46%
inhibition in vivo at 50 mg/kg (Rattus norvegicus [4]): 52%

CCCCNC(=O)NS(=O)(=O)c1ccc(C)cc1 [TOLBUTAMIDE]
inhibition in vivo at 25 mg/kg (Rattus norvegicus [3]): 29%
inhibition in vivo at 12.5 mg/kg (Rattus norvegicus [1]): 16%
inhibition in vivo at 100 mg/kg (Rattus norvegicus [2]): 41%
inhibition in vivo at 50 mg/kg (Rattus norvegicus [4]): 43%
